Measured values published in article PMC9670593 (Journal of Molecular Liquids, 2022).
Values after ≈ are worked out from the molar mass of the structure shown. Values joined by “and” are separate entries in the source; they are usually repeats but may differ in a detail not shown here. Equal values may be shown once. Read-outs that look alike come from different tables or passages of the source.

How the values were obtained:
Escherichia coli = settings: cited from earlier work
[1] = system: Escherichia coli (ATCC: 25922); assay: Antibacterial agar disc diffusion; assay type: cell-based; settings: for zone of inhibition at 100 µg/mL: Escherichia coli, read-out: Inhibition zones (mm); for Activity index (%): relative to ampicillin; for Inhibition zones (mm): 5-mm discs, 100 μg/mL
In short: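 E. coli ATCC 25922 grown on Mueller–Hinton agar, 18–24 h at 35 °C. Inoculum adjusted to McFarland 0.5 (1.5x 10^8 CFU/mL) and swabbed as a lawn on Mueller–Hinton plates. Test compounds were stocked at 20 mg in 1 mL DMSO, and 5-mm paper discs were loaded with 100 μg/mL. Inhibition zone diameter was measured against ampicillin as standard, with DMSO as negative control. Assayed twice.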

[2] = system: Escherichia coli (ATCC: 25922); assay: Antibacterial minimal inhibitory concentration; assay type: cell-based; settings: 24 h; for Minimum Inhibition concentration (MIC): E. coli
In short: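 Test compounds were stocked at 20 mg/mL in DMSO. Ampicillin was run as standard drug and DMSO as negative control. MIC reported in μM.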

[3] = system: MCF-7: a human breast cancer cell line; assay: Cytotoxicity MTT assay, MCF-7; assay type: cell-based; settings: for IC50: read-out: IC50 MCF-7; for IC50 MCF-7: means ± SD, n = 3
In short: (§1)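 Cells were kept in DMEM with 0.2 % sodium bicarbonate and 10 % FBS at 37 °C, 5 % CO2, humidified. Only batches above 98 % trypan-blue viability were used. 10,000 cells/well adhered 24 h before treatment. MTT (5 mg/ml PBS stock, 10 μl per 100 μl) was added for 4 h, formazan dissolved in DMSO and read at 550 nm. Background-corrected survival = ODt/ODc ×100 versus untreated controls; IC50 taken from dose–response curves; cisplatin reference.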

[4] = system: HEK293: human embryonic kidney cells; assay: Cytotoxicity MTT assay, HEK293 normal cells; assay type: cell-based; settings: for IC50 HEK293: MTT, normal cell line, means ± SD, n = 3
In short: as §1

[5] = system: HELA: cancerous cervical tumor cells; assay: Cytotoxicity MTT assay, HELA; assay type: cell-based, human; settings: for IC50: read-out: IC50 HELA; for IC50 HELA: means ± SD, n = 3; for cytotoxic activity class, HELA: class by IC50 (µg/mL)
In short: as §1

[6] = Formation stability constant of the complexes; assay type: physicochemical; settings: metal:ligand 1:2
[7] = target: Human serum albumin (HSA) (Homo sapiens, UniProt P02768); assay: HSA binding, fluorescence quenching titration; settings: slope of Fo/F vs [metal complex]
In short: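 HSA concentration fixed spectrophotometrically at 278 nm using ε 35,219 M−1cm−1 (1 cm quartz). Increasing amounts of metal complex were titrated into constant HSA. Tryptophan fluorescence was excited at 280 nm and emission recorded over 300–400 nm. KSV was taken as the slope of the Stern–Volmer plot Fo/F versus [complex].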

Sequence of Human serum albumin (HSA) (P02768 25-609): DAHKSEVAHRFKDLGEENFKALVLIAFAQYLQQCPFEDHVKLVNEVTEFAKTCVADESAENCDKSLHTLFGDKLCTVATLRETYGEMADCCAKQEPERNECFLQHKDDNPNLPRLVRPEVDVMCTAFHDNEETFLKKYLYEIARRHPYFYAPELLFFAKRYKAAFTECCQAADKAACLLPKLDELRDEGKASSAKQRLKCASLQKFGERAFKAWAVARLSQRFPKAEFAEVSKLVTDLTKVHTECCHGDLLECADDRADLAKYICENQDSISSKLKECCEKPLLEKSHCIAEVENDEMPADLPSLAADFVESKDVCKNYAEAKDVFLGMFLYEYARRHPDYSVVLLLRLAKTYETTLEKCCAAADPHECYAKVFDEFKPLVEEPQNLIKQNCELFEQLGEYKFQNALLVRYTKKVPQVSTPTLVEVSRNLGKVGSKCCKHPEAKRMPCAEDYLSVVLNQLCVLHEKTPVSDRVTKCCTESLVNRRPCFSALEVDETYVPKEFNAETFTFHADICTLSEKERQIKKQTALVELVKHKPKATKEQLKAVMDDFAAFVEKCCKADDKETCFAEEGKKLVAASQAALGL

Compound	concentration showing complete inhibition of Escherichia coli (Escherichia coli) [µM]	reported growth-inhibiting concentration toward Escherichia coli (Escherichia coli; practical value for more than 24 h) [µM]	zone of inhibition at 100 µg/mL [1] [mm]	Activity index (%) [1] [%]	MIC ([2]; Escherichia coli, read-out: Minimum Inhibition concentration (MIC)) [µM]	IC50 ([3]; Homo sapiens, MCF7a)	IC50 ([4]; Homo sapiens, HEK293, read-out: IC50 HEK293) [mg/L]	IC50 ([5]; Homo sapiens, HeLa)	formation stability constant for the complexes [6]	fluorescence constant (Kvs; Stern-Volmer quenching constant KSV) with HSA [7] [M⁻¹]	Minimum Inhibition concentration (MIC) [2] [µM]	IC50 MCF-7 ([3]; MTT) [mg/L]	IC50 ([3]; MTT) [µM]	Inhibition zones (mm) [1] [mm]	IC50 HEK293 [4] [mg/L]	IC50 HELA ([5]; MTT) [mg/L]	IC50 ([5]; MTT) [µM]	cytotoxic activity class, MCF-7 ([3]; class by IC50 (µg/mL))	cytotoxic activity class, HELA [5]
O=[N+]([O-])[O-].[Ag+] [AgNO3]	> 8.5	6.5	–	–	–	–	–	–	–	–	–	–	–	–	–	–	–	–	–
CC1(C)S[C@@H]2[C@H](NC(=O)[C@H](N)c3ccccc3)C(=O)N2[C@H]1C(=O)O [Ampicillin, reference compound]	–	–	33	100	–	–	–	–	–	–	–	–	–	–	–	–	–	–	–
CC(=O)Oc1ccccc1C(=O)Nc1ncc([N+](=O)[O-])s1 [Free NTZ, 2-(acetyloxy)-N-(5-nitro-2-thiazolyl) benzamide, reference compound]	–	–	8	24	105 (≈ 32.3 µg/mL)	62 µg/mL and 202 µM	1050 ± 10 (≈ 3.42 mM)	78 µg/mL and 254 µM	–	–	–	–	–	–	–	–	–	–	–
[Ag(NTZ)2]NO3 [NTZ-Ag(I)]	–	–	–	85	–	–	–	–	4.22 × 10^5	3e+06	5.5	39 ± 4	50.8	28	660 ± 3	45 ± 2	58.7	–	–
[Au(NTZ)2]Cl3 [NTZ-Au(III)]	–	–	–	37	–	–	–	–	17.92 × 10^5	7e+06	27.5	25 ± 5	27.3	12	675 ± 5	8.9 ± 4	9.7	Moderate	very strong (1–10 (very strong))
[Ru(NTZ)2Cl2]Cl [NTZ-Ru(III)]	–	–	–	61	–	–	–	–	34.37 × 10^5	4e+06	7.5	10.5 ± 2	12.8	20	265 ± 5	6.5 ± 3	7.9	–	very strong (1–10 (very strong))
